In the library only some 2.6% were active in any assay of this set; here they are far more common.
MITF act = MITF TRPM1 promoter activation in melanoma cells. SK-MEL-5 TRPM1-promoter luciferase, 24 h; % of positive control, neutral wells = 0. activation, % at 12.5 µM. actives 0.75% (n = 300,000);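 active = mean activation of at least 80% with every replicate also reaching 80%; inconclusive = mean reaches 80% but some replicate falls short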;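 also: 0% = neutral control wells and 100% = parthenolide positive control wells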
Wnt act = Wnt/beta-catenin pathway activation; Wnt/beta-catenin reporter cell assay, activator, plate reader; activation, % at 9.35 µM; actives 1.2% (n = 300,000); in the data active = activation above about 30%, passing the limit was not always enough; inconclusive = no clear call, values can overlap the other calls;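 also: 0% = neutral control wells and 100% = positive control wells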
esBAF inh = SWI/SNF esBAF complex inhibition. mouse ES cells, Bmi1-luciferase knock-in reporter, 24 h; 100% = twice the neutral-well signal. reporter increase, % at 12.5 µM. actives 2% (n = 350,000). AID 602393; in the data active = activation above about 40%; inconclusive = no clear call, values can overlap the other calls;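 also: 0% = median of the plate's neutral control wells and 100% = double that signal; a rise in the Bmi1 reporter signal indicates esBAF inhibition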
XiGFP reactiv = reactivates the inactive X chromosome in mouse fibroblasts; XiGFP mouse fibroblasts, % GFP-positive cells imaging, 3 d; cells co-treated with 5-aza-dC sensitizer; scaled so ellipticine positive control = 100%; actives 0.055% (n = 360,000); AID 743238; activation, % at 7.58 µM;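 active = mean normalized replicate activation at least 10% and every replicate at or above 10%; inconclusive = only one of the two criteria met; inactive = mean below 10% and not all replicates reach 10%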;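 also: 0% = median of on-plate neutral control wells and 100% = ellipticine 6 µM median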
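System: 68-5-11 XiGFP fibroblast line | Buffer or medium: DMEM containing 5-aza-dC | Compound: Single point | Times: Compounds 3 days, fix/stain 15 min at room temperature | Benchmarks: Positive control ellipticine, 6 µM final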
Vif inh = inhibitors of HIV Vif. HEK293T cells, Vif self-association by quenched fluorescence, imaging, 24 h. inhibition, % at 7.49 µM. actives 0.35% (n = 340,000). AID 602346; in the data active = inhibition above about 50%, passing the limit was not always enough; inconclusive = no clear call, values can overlap the other calls; inactive = below about 31%
An asterisk follows results filed as active; ? = inconclusive; · = no result shown.

SMILES	MITF act	Wnt act	esBAF inh	XiGFP reactiv	Vif inh
COc1cccc(Nc2nc3ccc(OC)cc3s2)c1	114.8*	1.5	·	1.1	-16.6
Cc1ccc(F)cc1NC(=O)c1ccc(OCC2CCCO2)cc1 (centres undefined)	44.3	-5.0	46.6*	0.0	2.4
COc1ccc(-c2noc(-c3ccc4c(c3)OCO4)n2)cc1	87.3*	20.8	·	·	-4.1
O=C(OCC(=O)N1CCCC1)c1ccccc1O	45.2	17.0	17.0	0.2	8.3
Cc1ccc(NC(=O)Nc2cnc3ccccc3c2)cc1	?	38.7*	4.5	0.0	-1.9
Cc1ccc(S(=O)(=O)Nc2ccc3c(c2)C(=O)N([C@@H](C)CO)C[C@@H](C)[C@@H](CN(C)S(=O)(=O)c2cn(C)cn2)O3)cc1	·	·	-2.2	-0.7	·
O=c1cc(-c2ccccc2)oc2ccc(O)cc12	57.1	59.5*	30.9	-0.1	-16.2
Cc1noc(C)c1NC(=O)Nc1ccc2c(c1)C(=O)N([C@H](C)CO)C[C@H](C)[C@H](CN(C)S(=O)(=O)c1cn(C)cn1)OCCCC[C@@H](C)O2	·	·	5.7	3.4	·
Cc1ccnc(N/C=C/C(=O)c2ccc(Br)cc2)c1	71.8	38.8*	-4.0	0.1	-9.2
Cc1ccc(-c2cn3nc(C)c(C)nc3n2)cc1	-62.5	·	-73.6	·	2.0
CCOc1ccccc1-c1nc(-c2ccncc2)no1	24.6	·	34.6	·	4.0
Cc1nc(C)n(CC(=O)N2CCCC(C(=O)c3ccc(C(F)(F)F)cc3)C2)n1 (centres undefined)	13.7	3.7	·	0.1	95.8*
O=C(NCCc1ccccc1)c1ccccc1C(=O)NCCc1ccccc1	·	12.5	23.3	-0.1	29.8
Cc1cc(Cl)ccc1OCC(=O)N1CCCCC1	49.9	·	58.3*	·	0.7
CC(C)CN(C(=O)c1cccc([N+](=O)[O-])c1)c1c(N)n(CC(C)C)c(=O)[nH]c1=O	·	-0.2	2.8	-0.1	55.9*
COc1ccc(CN(C)C[C@@H]2OCCCC[C@H](C)Oc3ccc(NS(=O)(=O)c4ccccc4)cc3C(=O)N([C@H](C)CO)C[C@@H]2C)cc1	·	·	0.9	0.3	·
COc1ccc(-c2cn(Cc3ccc(C(=O)c4ccccc4)cc3)nn2)cc1	·	?	·	0.1	·
Cn1cccc1C(=O)C(=O)Nc1ccc(F)c(F)c1	102.8*	-1.1	45.6*	-0.1	-5.0
CCN(CC)S(=O)(=O)c1ccc(C(=O)Nc2ccc(C(F)(F)F)n(C)c2=O)cc1	-1.6	-0.7	-9.0	0.5	2.7
O=[N+]([O-])c1ccc2nc(N3CCCC3)sc2c1	?	14.3	79.0*	0.0	3.6
Cc1cccc(C)c1NC(=O)CN	-3.6	44.8*	-7.7	-0.1	6.7
Cc1ccc(CN2CC(=O)N3[C@@H](CO)[C@H](c4ccc(-c5cccnc5)cc4)[C@@H]3C2)cc1	·	·	·	0.4	·
COCCCNC(=O)c1c(NC(=O)c2cccs2)sc2c1CCCC2	·	-7.4	-2.9	·	-7.2
O=C1c2cccc3cccc(c23)C(=O)N1c1nccs1	5.1	·	-2.4	·	2.9
Cc1cccnc1NC(=O)c1ccc2c(c1)OCCO2	38.0	-2.2	·	-0.1	13.0
SMILES	MITF act	Wnt act	esBAF inh	XiGFP reactiv	Vif inh
C[C@@H]1CN([C@H](C)CO)C(=O)c2cccc(NS(=O)(=O)c3ccc(Cl)cc3)c2O[C@@H]1CN(C)S(C)(=O)=O	·	·	1.7	0.9	·
O=C(N[C@H]1CC[C@H](CCNC(=O)c2ccccc2F)O[C@H]1CO)c1cnccn1	·	·	0.7	-0.6	·
O=C(Nc1ccc2c(c1)oc1ccccc12)N1CCOCC1	55.9	·	59.8*	·	4.3
CCOC(=O)c1csc(Nc2nc3ccc(F)cc3s2)n1	-14.2	38.7*	·	·	1.6
COc1ccc(C2=Nn3c(nnc3-c3ccc(OC)cc3)SC2)cc1	·	·	-1.4	·	65.5*
CCOc1ccc(NC(=O)c2ccc3nccnc3c2)cc1	89.1*	·	·	·	-8.2
Brc1cccc(OCCCCn2cncn2)c1	·	0.5	0.9	0.2	7.5
CCS(=O)(=O)N1CCC2(CC1)CN(CC1CCOCC1)[C@H](CO)c1c2c2ccc(OC)cc2n1C	·	·	·	0.0	·
O=C(NCc1ccc(Cl)cc1)N1CCOCC1	-0.3	0.4	1.1	0.0	50.4*
CCOC(=O)Nc1nc(C)c(C(=O)c2ccc(Cl)cc2)s1	-5.5	1.0	-3.0	·	10.3
CO[C@H]1CN(C)C(=O)c2cc(C#N)ccc2OC[C@H]2O[C@@H](CC[C@H]2OC)CCN(C)C(=O)[C@@H]1C	·	·	-0.3	0.0	·
O=C(NC1=NCCS1)c1ccc(C(F)(F)F)cc1	87.2*	6.7	52.8*	0.0	4.1
C[C@@H]1CCCCO[C@@H](CN(C)C(=O)c2ccccc2)[C@H](C)CN([C@H](C)CO)C(=O)c2cc(NS(=O)(=O)c3ccc(F)cc3)ccc2O1	·	·	9.1	0.0	·
O=C(CCNC(=O)c1ccco1)Nc1nc2ccccc2s1	25.7	26.1	37.2	-0.1	7.5
Cc1cccc(NC(=S)N/C(=N/S(=O)(=O)c2ccccc2)c2ccccc2)c1	1.2	-3.6	77.5*	0.1	-3.6
CO[C@H]1CN(C)C(=O)c2cc(NS(C)(=O)=O)ccc2OC[C@H](C)N(C(=O)C2CCC2)C[C@@H]1C	·	·	2.9	0.2	·
COc1ccc(-c2csc(Nc3ncccc3C)n2)cc1OC	78.7	3.4	86.7*	·	-14.1
CCCN1[C@@H]2c3cccc(=O)n3C[C@H]1[C@H](CO)[C@H]2C(=O)N[C@@H](C)c1ccccc1	·	·	·	0.4	·
O=C(COc1ccc(Cl)cc1Cl)NC1CCSC1=O (centres undefined)	93.5*	·	14.0	·	-13.4
Cc1ccc(-c2cc(-c3ccc(C)cc3O)[nH]n2)cc1	?	16.3	35.8	0.1	-1.5
C[C@@H]1CN([C@@H](C)CO)C(=O)c2cc(-c3ccccc3)cnc2O[C@@H]1CN(C)Cc1cccnc1	·	·	-1.1	-1.1	·
COCCN1CCN(C(=O)c2cc(COc3cc(C)ccc3C)on2)CC1	45.2	1.0	72.7*	·	-2.2
Cc1ccnc(Nc2nc(-c3ccc(O)c(O)c3)cs2)c1	·	8.2	16.6	0.3	14.6
O=C(c1ccccc1)c1ccc(N2CCOCC2)c(F)c1	69.9	29.7	57.8*	·	11.2
